Only some compounds are listed: those with a hit (about 2.3% of all), similar ones and a draw of the others.
TRPC4 agonist: opens the mouse TRPC4 cation channel. hit rate 0.49% among 310,000. HEK293 TRPC4beta/mu-opioid, Fluo4 calcium fluorescence; hits give high values. B-score at 10 µM;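 active = B-score above 5 SD of library B-scores, and initial fluorescence ratio not above library mean plus 5 SD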;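 also: positive B-score marks a calcium rise read as TRPC4 activation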
Target sequence (Q9QUQ5 whole entry, looked up): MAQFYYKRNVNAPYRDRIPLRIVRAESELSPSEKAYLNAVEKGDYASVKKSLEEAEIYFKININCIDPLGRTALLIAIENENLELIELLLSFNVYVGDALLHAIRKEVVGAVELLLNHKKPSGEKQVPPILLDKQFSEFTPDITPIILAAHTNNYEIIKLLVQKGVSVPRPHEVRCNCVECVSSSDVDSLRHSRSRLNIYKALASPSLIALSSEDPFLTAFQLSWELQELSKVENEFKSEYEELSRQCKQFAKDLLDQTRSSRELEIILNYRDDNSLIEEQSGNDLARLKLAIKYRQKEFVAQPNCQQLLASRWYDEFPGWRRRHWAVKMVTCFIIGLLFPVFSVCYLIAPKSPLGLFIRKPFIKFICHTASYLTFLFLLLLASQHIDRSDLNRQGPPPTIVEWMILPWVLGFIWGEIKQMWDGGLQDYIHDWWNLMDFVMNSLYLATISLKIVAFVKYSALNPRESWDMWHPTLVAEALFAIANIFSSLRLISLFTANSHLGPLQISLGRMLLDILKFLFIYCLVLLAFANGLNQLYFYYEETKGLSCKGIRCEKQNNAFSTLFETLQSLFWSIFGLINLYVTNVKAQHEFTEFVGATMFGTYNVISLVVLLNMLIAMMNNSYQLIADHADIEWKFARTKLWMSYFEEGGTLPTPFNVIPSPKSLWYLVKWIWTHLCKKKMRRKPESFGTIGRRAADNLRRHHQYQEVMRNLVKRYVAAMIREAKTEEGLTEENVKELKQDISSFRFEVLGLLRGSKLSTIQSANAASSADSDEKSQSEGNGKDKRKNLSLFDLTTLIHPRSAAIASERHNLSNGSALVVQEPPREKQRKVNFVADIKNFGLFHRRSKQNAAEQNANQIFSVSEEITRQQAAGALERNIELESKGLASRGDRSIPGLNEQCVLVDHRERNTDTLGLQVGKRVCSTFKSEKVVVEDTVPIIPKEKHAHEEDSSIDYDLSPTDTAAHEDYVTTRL
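system = HEK293 cells stably co-expressing mouse TRPC4beta and mu-opioid receptor | schedule = Fluo4 dye loading 45 min at room temperature, 110 s recording | measure = B-scored integrated calcium fluorescence ratio | signal = Fluo4 calcium-sensitive dye fluorescence, kinetic, 1 Hz baseline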
TRPC6 activator: activates the mouse TRPC6 cation channel; HEK293-TRPC6 membrane potential dye fluorescence; hits give high values; B-score at 10 µM; hit rate 0.13% among 310,000; Q61143;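 active = B-score of the integrated fluorescence ratio above library mean plus 3 SD, and starting fluorescence ratio within library mean plus 5 SD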;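 also: higher score means more depolarization so channel activation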
TRPC6 inh: inhibitors of mouse TRPC6 channel; HEK293-TRPC6, membrane potential dye, ACh-evoked depolarization; hits give low values; B-score at 10 µM; hit rate 1.1% among 310,000; AID 2553;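 active = B-score under library mean minus 3 SD, initial fluorescence not abnormally high, positive integrated signal ratio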;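 also: B-score derived from integrated fluorescence ratio over the kinetic read; more negative B-score means stronger inhibition of depolarization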
TRPC4 PAM: allosteric potentiators of mouse TRPC4 channel. HEK293 TRPC4beta/mu-opioid, DAMGO EC20, Fluo-4 Ca2+ flux; hits give high values. B-score at 10 µM. hit rate 0.42% among 310,000. AID 2227;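 active = B-score of calcium response area above 5 SD of library B-scores, with initial fluorescence ratio within 5 SD of library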;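 also: B-score of integrated fluorescence ratio over time as area under calcium response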
TRPC4 inh: TRPC4 (mouse) channel inhibition; hit rate 0.39% among 300,000; B-score at 10 µM; Q9QUQ5; HEK293 TRPC4beta/mu-opioid, DAMGO-evoked Fluo4 calcium flux; hits give low values;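 active = B-score over 3 SD under the library average, no early fluorescence shift, positive overall ratio signal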
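test system = HEK293 cells with stable TRPC4beta plus mu-opioid receptor expression | detection = Fluo4 Ca2+ flux fluorescence | read-out = integrated fluorescence ratio relative to baseline, converted to per-well B score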
Numbers without * were called inactive; i = inactive.

SMILES	TRPC4 agonist	TRPC6 activator	TRPC6 inh	TRPC4 PAM	TRPC4 inh
O=C(C[n+]1cc(-c2ccccc2)n2c1CCC2)c1cccs1	i	i	i	i	i
CCN1C(=O)CSC1=NC12CC3CC(CC(C3)C1)C2	i	i	i	i	-5*
O=C(NC1CC1)C1=C[C@H](C2CCCCC2)C[C@H](OCc2ccc(CO)cc2)O1	249*	i	i	i	-6*
Cc1ccn2c(C=O)c(-c3ccc(F)cc3)c(C=O)c2c1	i	i	i	i	i
COc1cc(CNC(C)c2ccccc2)cc(Cl)c1OCC(=O)Nc1ccccc1 (stereo not drawn)	i	i	i	i	i
CCOC(=O)C1=C(N)OC2=C(C(=O)CC(C)(C)C2)C1c1ccc(CC)s1 (stereo not drawn)	i	i	i	16*	i
O=c1oc2ccccc2c(O)c1Sc1ccc(Cl)cc1	i	i	i	i	i
CCN(CC)C(=O)C1CCCN(Cc2cccc(Oc3ccccc3)c2)C1 (stereo not drawn)	i	i	i	i	-7*
CN(C)CC/C=C1\c2cc(Cl)ccc2Sc2cc(F)c(F)cc21	i	i	-5.54*	i	i
O=C1C(Cl)=C(Nc2cccc(O)c2)C(=O)N1Cc1ccccc1	i	i	i	74*	i
CCCOc1ccccc1/C=C(\C#N)C(=O)Nc1cccnc1	i	i	i	i	i
CCOc1ccc(C(=O)NCC(c2cccs2)N(C)C)cc1 (stereo not drawn)	50*	i	i	i	i
CCCc1ccc(OCc2ccc(C(=O)N3CCCC3)o2)cc1	i	i	i	26*	i
CCCCc1nc(N2CCOCC2)c(C#N)c2c1CCCC2	i	i	i	i	-6*
Cc1cc(C)n2nc(C(=O)N/N=C/c3ccccc3Cl)nc2n1	i	i	i	i	i
COC(=O)c1ccc2nc(C)cc(Nc3ccc(N(C)C)cc3)c2c1	i	i	i	i	i
Cc1ccc(S(=O)(=O)N2CCC(C(=O)NCCCN3CCOCC3)CC2)cc1C	i	i	i	i	i
COc1ccc(OC)c(S(=O)(=O)Nc2ccc3c(c2)N(C(C)=O)CCC3)c1	i	i	i	14*	i
CCN1CC(CN(C)Cc2cn(-c3cccc(C)c3)nc2-c2cccc(F)c2)CC1=O (stereo not drawn)	73*	i	i	i	i
Cc1c(N(C)S(=O)(=O)c2cc(C(=O)NCC3CCCO3)ccc2Cl)c(=O)n(-c2ccccc2)n1C (stereo not drawn)	i	i	i	i	-7*
CN(CC(=O)Nc1ccc(F)cc1)C(=O)COC(=O)C1CCN(c2ccc(C(F)(F)F)cn2)CC1	i	i	i	i	-5*
CCN1CCN(c2c(S(=O)(=O)c3ccc(C)c(C)c3)cnc3ccc(F)cc23)CC1	61*	i	i	i	i
CCCn1c(NC(=O)c2ccc(Cl)c(S(=O)(=O)N3CCCC3)c2)nc2ccccc21	i	i	i	32*	-7*
Cc1ccc(-n2c(SCC(=O)O)nc3sc4c(c3c2=O)C(C)CCC4)cc1 (stereo not drawn)	i	i	i	11*	i
CN1CCCC(OC(=O)c2cc(Br)ccc2Cl)C1 (stereo not drawn)	126*	i	i	10*	i
SMILES	TRPC4 agonist	TRPC6 activator	TRPC6 inh	TRPC4 PAM	TRPC4 inh
CCOC(=O)C1(Cc2ccccc2)CCN(Cc2cnn(CC)c2)CC1	124*	i	i	i	i
CCCCN(CC)CCCNC(=O)c1cn(C)c2ccc(S(=O)(=O)N(C)C3CCCCC3)cc2c1=O	i	i	i	12*	i
Cc1ccccc1C(=O)OC1CCCN(C)C1 (stereo not drawn)	i	i	i	14*	i
COc1ccc(C=Nc2ccc3[nH]ncc3c2)c(O)c1	i	i	i	i	i
O=C1COc2ccc(N3C(=O)c4ccccc4C3=O)cc2N1	i	i	i	i	i
CN(CC(=O)Nc1ccccc1Br)C(=O)c1cccn1C	i	i	i	i	i
Cc1cc(C)cc(C(=O)Nn2cnnc2)c1	i	i	i	i	i
NC(=O)C[n+]1cccc2ccccc21	i	i	i	i	i
COc1ccc(N2CCN(C(=O)CN(Cc3ccc(Cl)cc3)S(C)(=O)=O)CC2)cc1	i	i	i	i	i
Cc1ccc(O)c(Nc2nc(-c3ccccc3)nc3ccccc23)c1	i	i	i	i	i
CS(=O)(=O)N(CC(O)CON=C1c2ccccc2-c2ccccc21)c1ccc(F)cc1 (stereo not drawn)	i	i	i	i	i
Cc1cc(NCCCN(C)C)n2c(nc3ccccc32)c1C#N	i	i	i	i	i
CC(C)C(NC(=O)c1ccc(C(C)(C)C)cc1)C(=O)NCCc1ccccn1 (stereo not drawn)	i	i	i	i	i
CC(C)COc1ccc(-c2nn(-c3ccccc3)cc2CO)cc1	i	i	i	10*	i
NC1=NC2(CCN(Cc3ccccc3)CC2)n2c(nc3ccccc32)N1	87*	i	i	i	i
CCOC(=O)c1c(CC(C)C)csc1N	i	i	i	i	-6*
NC(=O)C(c1ccc(Cl)cc1Cl)c1ncc(C(F)(F)F)cc1Cl (stereo not drawn)	i	i	i	14*	i
CCOc1ccc(C(=O)NCC(c2ccco2)N2CCOCC2)cc1 (stereo not drawn)	i	i	i	i	i
O=C(CNS(=O)(=O)c1ccc([N+](=O)[O-])cc1)N/N=C\c1ccc(O)cc1	i	i	i	12*	i
CCOC(=O)C1(CCc2ccccc2)CCN(Cc2c(O)cccc2OC)CC1	79*	i	i	i	i
O=C(c1ccc([N+](=O)[O-])s1)N1CCN(c2cccc(Cl)c2)CC1	i	i	i	i	-6*
Cc1ccc(N(C(=O)c2snc(C(N)=O)c2N)C(C(=O)NCCC(C)C)c2ccco2)cc1 (stereo not drawn)	i	i	i	i	i
CN1CCN(c2ccc(Cl)cc2NC(=O)/C=C/c2ccc(F)cc2)CC1	i	i	i	13*	i
CCn1c(=O)n(CCOC)c(=O)c2c3c(sc21)CCCC3	i	i	i	i	-6*

Compound activity: PubChem BioAssay, Johns Hopkins Ion Channel Center
